Among the data in ChEMBL document CHEMBL2062452, “Identification of Simple Compounds with Microtubule-Binding Activity That Inhibit Cancer Cell Growth with High Potency” (ACS Med Chem Lett, 2011) are inhibition, Activity and EC50 values, retold here.

The structures appear in SMILES notation. pEC50: −log10 of the molar value. Active and inactive are the calls of the source. The calls are words filed in the database; no cut-off is given here. Where only a bound is given, the exact number is not on record here.

Assay [1] deals with HT-1080. In words: Inhibition of microtubule polymerization in human HT1080 cells at 50 nM for 4 hrs by immunocytochemistry analysis. The format is cell-based.
A further assay deals with Tubulin (Sus scrofa) (UniProt P02554+P02550). The assay can be described thus: Inhibition of pig brain tubulin polymerization at 5 uM measured every min for 60 mins by spectrophotometry. In a few lines: (§1)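 Purified porcine brain tubulin self-polymerized into microtubules in buffer, and polymerization was followed as the rise in light scattering at 340 nm.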
Chain of Tubulin (Sus scrofa) (P02550 whole entry, looked up): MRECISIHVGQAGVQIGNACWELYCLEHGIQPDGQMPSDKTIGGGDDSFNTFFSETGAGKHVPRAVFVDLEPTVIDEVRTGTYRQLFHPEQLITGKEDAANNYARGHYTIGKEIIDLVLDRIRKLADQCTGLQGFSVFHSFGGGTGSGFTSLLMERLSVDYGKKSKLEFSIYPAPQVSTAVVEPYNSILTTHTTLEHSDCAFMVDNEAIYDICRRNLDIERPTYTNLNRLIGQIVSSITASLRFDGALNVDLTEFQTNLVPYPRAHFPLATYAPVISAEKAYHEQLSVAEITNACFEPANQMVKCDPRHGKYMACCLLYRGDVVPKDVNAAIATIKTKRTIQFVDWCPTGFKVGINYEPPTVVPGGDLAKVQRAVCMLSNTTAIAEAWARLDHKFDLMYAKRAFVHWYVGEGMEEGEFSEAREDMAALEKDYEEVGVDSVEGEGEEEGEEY
Chain of Tubulin (Sus scrofa) (P02554 whole entry, looked up): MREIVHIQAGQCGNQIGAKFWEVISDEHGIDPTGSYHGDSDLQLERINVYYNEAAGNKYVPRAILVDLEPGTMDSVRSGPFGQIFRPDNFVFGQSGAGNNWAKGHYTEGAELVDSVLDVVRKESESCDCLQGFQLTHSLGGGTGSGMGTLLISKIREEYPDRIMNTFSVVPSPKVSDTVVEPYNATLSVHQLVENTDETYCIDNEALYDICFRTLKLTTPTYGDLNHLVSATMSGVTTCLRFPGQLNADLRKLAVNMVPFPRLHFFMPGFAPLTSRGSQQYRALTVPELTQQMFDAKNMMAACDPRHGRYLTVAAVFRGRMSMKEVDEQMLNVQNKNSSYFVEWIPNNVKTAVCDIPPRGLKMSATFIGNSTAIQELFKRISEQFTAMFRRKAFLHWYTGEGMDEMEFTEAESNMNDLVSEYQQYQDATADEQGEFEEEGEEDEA
The subject of assay [2] is HT-1080. The following applies: Homo sapiens, 100 nM.
The species entered for a further assay is Sus scrofa. The assay can be described thus: Stabilization of pig brain microtubule at 5 uM measured every min for 60 mins by spectrophotometry. In a few lines: as §1
For assay [3], the system named is HT-1080. The assay can be described thus: Growth inhibition of human HT1080 cells after 24 hrs by alamar blue assay. The format is functional, cell-based. The conditions noted are these: HT-1080, 24 h. In general terms: Alamar Blue is a resazurin reagent that responds to reducing activity.
Assay [4] can be described thus: Growth inhibition of human BJeLR cells after 24 hrs by alamar blue assay. The assay is classed as functional, cell-based.
A further assay deals with MCF-10A. The assay can be described thus: Growth inhibition of human MCF10A cells after 24 hrs by alamar blue assay. The assay is classed as functional, cell-based.
For assay [5], the system named is HT-1080. The assay can be described thus: Inhibition of microtubule polymerization in human HT1080 cells at 272 nM for 4 hrs by immunocytochemistry analysis. The format is cell-based. The method in brief:
(§2)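 HT-1080 cells were treated, then immunofluorescence-stained for microtubules and scored for loss of the hairlike network. Colchicine- and vinblastine-treated cells served as controls.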

Assay [6] concerns HT-1080. The assay can be described thus: Induction of apoptosis in human HT1080 cells assessed as caspase activation after 24 to 48 hrs. The format is functional, cell-based.
Assay [7] concerns HT-1080. In words: Induction of cell death in human HT1080 cells assessed as viability at 0.1 to 10000 nM after 24 hrs in the presence of caspase inhibitor Boc-D-fmk. The assay is classed as functional, cell-based.
The subject of assay [8] is HT-1080. In words: Induction of cell death in human HT1080 cells assessed as viability at 0.1 to 10000 nM after 24 hrs in the presence of caspase inhibitor zVAD-fmk. The format is functional, cell-based.
The test system of assay [9] is HT-1080. In words: Induction of apoptosis in human HT1080 cells assessed as caspase activation at 0.33 to 2729 nM. The format is functional, cell-based. The conditions noted are these: TDE = time-dependent effect.
For assay [10], the system named is HT-1080. The assay can be described thus: Induction of cell death in human HT1080 cells in presence of calcium channel inhibitor Co2+. The assay is classed as functional, cell-based.
For assay [11], the system named is HT-1080. The assay can be described thus: Inhibition of microtubule polymerization in human HT1080 cells at 250 nM for 4 hrs by immunocytochemistry analysis. The format is cell-based. In a few lines:
as §2

The subject of assay [12] is HT-1080. The assay can be described thus: Induction of apoptosis in human HT1080 cells assessed as caspase activation at 0.81 to 6006 nM. The assay is classed as functional, cell-based. The following applies: TDE = time-dependent effect.
For assay [13], the system named is HT-1080. The assay can be described thus: Induction of apoptosis in human HT1080 cells assessed as caspase activation at 0.33 to 2714 nM. The assay is classed as functional, cell-based. The conditions noted are these: TDE = time-dependent effect.

Consider `COc1cc2c(c(OC)c1OC)-c1ccc(OC)c(=O)cc1[C@@H](NC(C)=O)CC2`, for which the inhibition result with HT-1080 [1] was “Active”.

In the case of `CC[C@]1(O)C[C@@H]2CN(CCc3c([nH]c4ccccc34)[C@@](C(=O)OC)(c3cc4c(cc3OC)N(C)[C@H]3[C@@](O)(C(=O)OC)[C@H](OC(C)=O)[C@]5(CC)C=CCN6CC[C@]43[C@@H]65)C2)C1`, the inhibition entry on Tubulin (Sus scrofa) and in the assay on HT-1080 [2] was “Active” in each case.

Regarding `CC(=O)O[C@H]1C(=O)[C@@]2(C)[C@H]([C@H](OC(=O)c3ccccc3)[C@]3(O)C[C@H](OC(=O)[C@H](O)[C@@H](NC(=O)c4ccccc4)c4ccccc4)C(C)=C1C3(C)C)[C@]1(OC(C)=O)CO[C@@H]1C[C@@H]2O`, the result in the assay filed under Sus scrofa was Active.

As a reminder, the pEC50 is −log10 of the EC50, conventionally taken in molar units. A lower pEC50 goes with a large EC50. `CCOc1ccc(C2=Nn3c(nnc3-c3ccccc3OC)SC2)cc1`: the pEC50 (with HT-1080 [3]; in assay [4]; in the assay on MCF-10A) was above 7.00 throughout. For the same molecule, in the assay with HT-1080 [5], the inhibition entry was “Active”. For the same molecule, the values for the Activity entry in the assay on HT-1080 [6] and in the assay with HT-1080 [9] were “Dose-dependent effect” and “tde”, respectively. Besides, the outcome in the assay on HT-1080 [7], in the assay on HT-1080 [8] and with HT-1080 [10] was Active.

Take `COc1ccccc1N1CCN(C(=O)c2cc(=O)c3cc(C)cc(C)c3o2)CC1`: the pEC50 (in the assay on HT-1080 [3]; in assay [4]; with MCF-10A) was above 7.00 each time. Moreover, the inhibition entry in the assay with HT-1080 [11] was “inactive”. In addition, the Activity entry in the assay on HT-1080 [6] was “Dose-dependent effect”; with HT-1080 [12], “tde”. The result in the assay with HT-1080 [7], in the assay with HT-1080 [8], in the assay listed under Sus scrofa and with HT-1080 [10] was Active.

Consider `O=S(=O)(c1ccc(-c2cnc(C3CC3)o2)cc1)N1CCCc2ccccc21`, for which the pEC50 (with HT-1080 [3]; in assay [4]; in the assay with MCF-10A) was above 7.00 throughout. Besides, the inhibition result in the assay with HT-1080 [5] and on Tubulin (Sus scrofa) was “Active” each time. For the same molecule, the Activity entry is “Dose-dependent effect” in the assay with HT-1080 [6] and “tde” in the assay on HT-1080 [13]. Also, the outcome in the assay with HT-1080 [7], with HT-1080 [8] and in the assay on HT-1080 [10] was Active.
